CHOP inhibitor: inhibitors of CHOP promoter induction, primary screen, cell-based, unfolded protein response, luciferase reporter; CHO-K1 CHOP-promoter luciferase, tunicamycin-induced, 15-18 h; inhibition, % at 10 µM; 3.8% of 220,000 active;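 active means compounds that reduced the stress-induced luciferase reporter signal by more than about 70% of percent inhibition, limit read from the data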;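 further: 0% = tunicamycin plus vehicle and 100% = wells without tunicamycin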
NS3 helicase inh: inhibitors of HCV NS3 helicase, primary screen, biochemical, Cy5 molecular beacon fluorescence | Hepatitis C virus NS3 helicase | NS3 helicase DNA unwinding | inhibition, % at 10.9 µM | 0.56% of 290,000 active;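 active means inhibition above the mean of all tested compounds plus 3 SD, set per campaign, cut at about 35% in these data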;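 further: 0% = DMSO wells and 100% = thioflavine S control wells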
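Control set: DMSO versus 110 µM thioflavine S; Material: NS3 helicase fragment of HCV; Measured by: Cy5 fluorescence at 0 and 60 min, beacon hairpin quenching; Read-out basis: percent inhibition from t60/t0 fluorescence ratio; Times: reaction time 60 min, 25 °C; Repeats: single replicate; Compound dosing: single dose, 10.9 µM nominal final, DMSO 0.8% final.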
UPR XBP1 act: activators of adaptive XBP1 UPR arm, primary screen, cell-based, CHO-XBP1 luciferase reporter, luminescence, uHTS | activation, % at 20 µM | AID 463104, 2010 | 0.33% of 330,000 active | IRE1-XBP1 UPR activation; percent of tunicamycin response, DMSO as zero;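 active means versus positive control, 20 µM dose yields 30% or more activation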;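 further: 100% = tunicamycin at 10 µg/mL and 0% = DMSO only wells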
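Material – CHO cell line with stable XBP1 luciferase reporter · Buffer or medium – F12 plus 10% FBS · Compound – single point, 20 µM final compound, 1% DMSO · Schedule – 16-18 h cell attachment at 37 °C, then 6 h compound exposure · Signal – Steady-Glo luminescence read · Benchmarks – high control tunicamycin 10 µg/mL final, low control DMSO vehicle only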
p97 ATPase inh: inhibitors of human p97 ATPase, primary screen, biochemical; Transitional endoplasmic reticulum ATPase (Homo sapiens), P55072; recombinant p97 ATPase, Kinase-Glo ATP luminescence, 3 h; inhibition, % at 8 µM; 0.42% of 220,000 active; in the data active means inhibition above about 15%;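 further: 0% = DMSO vehicle and 100% = wells lacking enzyme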
Target sequence (P55072 whole entry, looked up): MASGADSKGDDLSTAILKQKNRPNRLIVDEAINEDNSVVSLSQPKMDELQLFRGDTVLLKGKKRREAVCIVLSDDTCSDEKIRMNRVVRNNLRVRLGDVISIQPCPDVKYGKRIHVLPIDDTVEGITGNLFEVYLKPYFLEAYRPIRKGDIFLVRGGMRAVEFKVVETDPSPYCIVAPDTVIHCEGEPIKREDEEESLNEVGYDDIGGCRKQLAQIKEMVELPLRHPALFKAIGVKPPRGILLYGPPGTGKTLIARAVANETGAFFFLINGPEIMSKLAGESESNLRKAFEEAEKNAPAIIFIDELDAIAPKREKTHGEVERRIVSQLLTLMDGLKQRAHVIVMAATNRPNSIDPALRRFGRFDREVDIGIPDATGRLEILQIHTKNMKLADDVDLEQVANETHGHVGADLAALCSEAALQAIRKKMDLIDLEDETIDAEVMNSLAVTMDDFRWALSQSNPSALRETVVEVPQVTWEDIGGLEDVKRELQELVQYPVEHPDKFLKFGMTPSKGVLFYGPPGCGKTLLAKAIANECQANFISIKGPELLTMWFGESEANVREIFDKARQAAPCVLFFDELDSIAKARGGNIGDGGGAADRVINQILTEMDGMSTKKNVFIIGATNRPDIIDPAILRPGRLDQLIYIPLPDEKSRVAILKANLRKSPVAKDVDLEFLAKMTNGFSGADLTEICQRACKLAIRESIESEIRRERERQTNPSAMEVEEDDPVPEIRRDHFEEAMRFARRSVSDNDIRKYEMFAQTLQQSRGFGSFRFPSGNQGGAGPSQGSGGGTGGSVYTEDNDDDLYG
CHOP UPR activ: activators of apoptotic CHOP UPR arm, primary screen, cell-based, CHO-CHOP luciferase reporter, luminescence, uHTS | UPR activation; percent of tunicamycin response over DMSO baseline | activation, % at 10 µM | 0.34% of 330,000 active | AID 449763, 2010;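 active means at 10 µM dose, activation of 40% or more, normalized to positive control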;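 further: 100% = tunicamycin at 10 µg/mL and 0% = DMSO alone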
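Test system: CHO CHOP reporter cells. Input: 500 CHO-CHOP cells per well. Medium: F12 with 10% FBS. Technique: luciferase luminescence. Measure: percent activation relative to tunicamycin control. Dosing: 10 µM compound, 0.5% DMSO. Timing: 16-18 h cell attachment, then 6 h compound exposure, 37 °C.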
PfM18AAP inh-1: PfM18AAP inhibitors, malaria aminopeptidase, primary screen, biochemical, QFRET, recombinant enzyme. H-Glu-NHMec fluorogenic cleavage. AID 1822, 2009. inhibition, % at 7.35 µM. 1.2% of 290,000 active. M18 aspartyl aminopeptidase (Plasmodium falciparum 3D7);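 active means inhibition above the campaign mean inhibition over all tested compounds plus 3 SD, cut at about 28% in these data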;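 further: 0% = plate median of test compound wells and 100% = 2 mM ZnCl2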
PfM18AAP inh-2: PfM18AAP inhibitors, malaria aminopeptidase, confirmation, biochemical, QFRET, recombinant enzyme, triplicate; shares compounds with PfM18AAP inh-1; AID 2170, 2009; H-Glu-NHMec fluorogenic cleavage; 28% of 2,400 active; inhibition, % at 7.35 µM;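 active means mean inhibition over replicate wells above the hit cutoff set for the earlier primary screen, cut at about 29% in these data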;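 further: 0% = median of test compound wells and 100% = 2 mM ZnCl2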
CTSL1 counter: cathepsin L1 inhibitors, retest, confirmation, counter-screen for PFM18AAP inhibitor project, biochemical, QFRET, triplicate; shares compounds with PfM18AAP inh-1; purified cathepsin L1, Z-Leu-Arg-MCA fluorescence; inhibition, % at 5.96 µM; 2,400 tested, under 10 active; AID 2178, 2009;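 active means average inhibition across replicates above the hit cutoff set in the earlier primary screen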;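 further: 0% = median of test compound wells and 100% = Z-Phe-Ala-diazomethylketone 1 µM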
* hit, by the source's call; nt = no result shown. An excerpt weighted towards active compounds, which were near 4.5% of everything screened.

SMILES	CHOP inhibitor	NS3 helicase inh	UPR XBP1 act	p97 ATPase inh	CHOP UPR activ	PfM18AAP inh-1	PfM18AAP inh-2	CTSL1 counter
COc1cc(OC)cc(-c2c(-c3cccs3)c3cc(-c4ccc5[nH]ccc5c4)ccc3n2C)c1	nt	nt	0	nt	2	nt	nt	nt
CCOc1ccccc1N(CC(=O)N1CCCC1)S(C)(=O)=O	nt	-1	1	nt	1	-13	nt	nt
COC(=O)[C@]1(C)N[C@H](CN(C)C(=O)c2ccc(C)cc2)[C@@H]2C(=O)N(C)C(=O)[C@@H]21	nt	nt	0	nt	0	nt	nt	nt
O=C(NC(=S)NNC(=O)c1ccccc1O)c1cccs1	nt	9	-1	nt	2	44*	3	-2
O=C1OC[C@H]2CCCN2C(=O)[C@@H](CC(=O)N(CCO)Cc2ccccc2)C/C=C\C[C@H]1Cc1ccc(F)cc1	nt	nt	-3	nt	0	nt	nt	nt
O=C(COc1ccc2c(c1)OCO2)Nc1nnc(Cc2ccccc2)s1	nt	9	-8	nt	2	38*	-18	-5
O=C1OC(Nc2ccc(F)cc2F)c2ccccc21 (configuration not stated)	-21	-12	1	3	0	-1	nt	nt
Nc1c(C(=O)NCCc2ccccc2)sc2nc(N3CCOCC3)c3c(c12)CCCC3	-4	2	5	-5	-1	37*	-17	-3
CCCCn1c(-c2sccc2C)n[nH]c1=S	-16	-1	-2	5	-1	32*	1	5
O=C(O)c1cc([N+](=O)[O-])c(N2CCCC2)c([N+](=O)[O-])c1	8	-13	-3	8	-1	38*	13	0
NC(=O)COC(=O)CCCc1c[nH]c2ccccc12	45	-5	-1	6	0	-4	nt	nt
Cc1ccc(CN2CCN(c3cccc4[nH]ccc34)CC2)cc1	nt	-13	-6	nt	-1	0	nt	nt
CCN(CC)c1ccc(/C=N/NC(=S)NC)c(O)c1	-46	12	1	5	8	41*	10	12
O=C1[C@H]2[C@@H](C(=O)N1c1cc(Cl)cc(Cl)c1)[C@]1(C(=O)Nc3ccccc31)N1CCC[C@@H]21	33	5	-2	4	0	0	nt	nt
O=C(NCC1CCN(Cc2ccc(Cl)cc2)CC1)C1CCCN(c2ncnc3c2nc2n3CCCCC2)C1 (configuration not stated)	nt	-52	-6	nt	-1	-8	nt	nt
COc1cccc(C2C3=C(N=c4s/c(=C\c5ccc(OCC(=O)O)cc5)c(=O)n42)c2ccccc2CC3)c1 (configuration not stated)	12	21	-2	-1	0	19	nt	nt
CC(=O)c1ccc(S(=O)(=O)Nc2ccc(C(=O)N3CCC3)cc2)cc1	nt	nt	-3	nt	1	nt	nt	nt
O=C1C(C2=NC(c3ccccn3)C3C(=O)N(c4ccccc4)C(=O)C23)=C(O)c2ccccc21 (configuration not stated)	-13	36	0	6	0	71*	-30	2
CN1N=C2c3ccccc3CCC2C1c1ccc(Cl)cc1 (configuration not stated)	-26	0	1	2	7	-2	nt	nt
CC1=C(C(=O)OC(C)C)C(c2ccc3c(c2)OCO3)NC(=O)N1 (configuration not stated)	nt	17	-5	nt	0	7	nt	nt
CCN(CC)C(=O)C1CCN(Cc2ccc(OCc3ccccc3)c(OC)c2)CC1	nt	-5	-4	nt	1	2	nt	nt
Cc1ccc(NC(=O)Cn2cnc3ccccc32)cc1C	15	-1	-3	3	-2	3	nt	nt
O=C(CNC(=O)c1ccco1)OCC(=O)c1ccc([N+](=O)[O-])cc1	nt	3	-2	nt	0	40*	-4	0
CCNC(=O)COC(=O)c1cccc(Br)c1	-12	-2	1	8	2	-8	nt	nt
N#C/C(=C\c1ccc(O)c(O)c1)C(=O)NCCCc1ccccc1	-3	10	5	3	151*	34*	-9	-3
SMILES	CHOP inhibitor	NS3 helicase inh	UPR XBP1 act	p97 ATPase inh	CHOP UPR activ	PfM18AAP inh-1	PfM18AAP inh-2	CTSL1 counter
N#Cc1ccc(CN2CCN(CC(=O)NCCc3ccc(Cl)cc3Cl)CC2)cc1	nt	-80	-2	nt	-1	-3	nt	nt
CCOC(=O)c1ccc(NS(=O)(=O)c2c(N)[nH]c(=O)[nH]c2=O)cc1	nt	nt	0	nt	-1	nt	nt	nt
Cc1cc(C)c2cc(CN(CCCO)S(=O)(=O)c3ccccc3F)c(=O)[nH]c2c1	nt	-8	0	nt	1	-15	nt	nt
Cc1cccc(Nc2nc3c(s2)CCCC3)c1	2	-2	nt	0	nt	32*	-9	-1
Cc1ccc(S(=O)(=O)Nn2cnnc2)cc1	15	19	0	4	5	65*	56*	-2
Cc1ccccc1NC(=S)c1ccc2ccccc2n1	nt	1	-5	nt	2	41*	-24	3
C=CCNC(=O)COC(=O)c1ccc(Sc2nncn2C)c([N+](=O)[O-])c1	-14	-3	-3	3	0	0	nt	nt
CC(C)NC(=S)NNc1nc2ccccc2s1	-6	6	-1	11	1	41*	34*	1
O=c1[nH]c(CSc2ncn[nH]2)nc2ccccc12	2	4	-1	8	1	69*	73*	5
CC(C)/C=C(/C(=O)c1ccc(Cl)cc1Cl)n1cncn1	nt	-1	-7	nt	4	49*	5	1
CN(C)C(=S)Nc1cccc(-c2n[nH]c(=S)o2)c1	3	1	-2	4	-2	5	nt	nt
Oc1cccc(C2c3[nH]c4ccccc4c3CCN2Cc2ccoc2)c1 (configuration not stated)	18	-12	-2	2	1	-6	nt	nt
O=C(O)Cn1cc(/C=N/Nc2ccc([N+](=O)[O-])cn2)c2ccccc21	nt	20	-1	nt	-1	53*	-20	-1
O=S(=O)(Nc1nc2ccccc2[nH]1)c1ccc2ccccc2c1	11	2	1	-3	1	-6	nt	nt
CCOC(=O)c1nc(NNC(C)=O)sc1C	5	6	-1	-1	1	37*	-3	-2
CCc1nnc(N/N=C/c2ccc(-c3ccc([N+](=O)[O-])cc3)o2)n1N	22	0	1	5	1	43*	-36	-3
COc1ccc(C2=Nc3ccccc3OC2)cc1	52	1	3	3	4	39*	-26	-1
Cc1ccc(S(=O)(=O)c2nc(-c3ccccc3F)oc2N2CC(C)OC(C)C2)cc1 (configuration not stated)	nt	-17	-6	nt	1	-3	nt	nt
O=C(C1=C(O)C(=O)N(CCN2CCOCC2)C1c1ccc([N+](=O)[O-])cc1)c1cc2ccccc2o1 (configuration not stated)	nt	12	1	nt	0	34*	-36	-1
